Our source for the MIC values is ChEMBL document CHEMBL4118255, “Synthesis and antibacterial evaluation of novel 11-O-aralkylcarbamoyl-3-O-descladinosylclarithromycin derivatives” (2018).

Format in all cases: functional
In experiment [1] the test system is Staphylococcus aureus. As to the kind of experiment: Antibacterial activity against erythromycin-susceptible Staphylococcus aureus ATCC 25923 after 24 hrs by […]. Particulars: ATCC 25923, 24 h.
Experiment [2] relates to Escherichia coli. As to the kind of experiment: Antibacterial activity against penicillin-susceptible Escherichia coli ATCC 25922 incubated for 24 hrs by […]. As to conditions: ATCC 25922, 24 h.
In experiment [3] the test system is Streptococcus pyogenes. In words: Antibacterial activity against erythromycin-susceptible Streptococcus pyogenes after 24 hrs […].
The subject of experiment [4] is Pseudomonas aeruginosa. As to the kind of experiment: Antibacterial activity against penicillin-susceptible Pseudomonas aeruginosa ATCC 27853 incubated for 24 hrs by […]. Particulars: ATCC 27853, 24 h.
The test system of experiment [5] is Bacillus subtilis. As to the kind of experiment: Antibacterial activity against erythromycin-susceptible Bacillus subtilis ATCC 9372 after 24 hrs by tube-dilution method. As to conditions: ATCC 9372, 24 h. The essentials:
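MIC by standard NCCLS broth microdilution. Reference macrolides clarithromycin and azithromycin run alongside.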

Experiment [6] deals with Staphylococcus aureus. As to the kind of experiment: Antibacterial activity against methicillin-resistant Staphylococcus aureus ATCC 43300 after 24 hrs by tube-dilution method. As to conditions: ATCC 43300, 24 h. The procedure, abridged: (§1)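 MIC determined by the NCCLS-recommended standard broth microdilution method against erythromycin-resistant S. pneumoniae strains (A22072 mef, B1 erm, AB11 erm plus mef) and methicillin-resistant S. aureus ATCC43300.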

Experiment [7] relates to Streptococcus pneumoniae. As to the kind of experiment: Antibacterial activity against erythromycin-resistant Streptococcus pneumoniae B1 harboring ermB gene after 24 hrs by tube-dilution method. As to conditions: B1, 24 h. The essentials:
as §1

The subject of experiment [8] is Streptococcus pneumoniae. As to the kind of experiment: Antibacterial activity against erythromycin-resistant Streptococcus pneumoniae A22072 harboring mefA gene after 24 hrs by […]. As to conditions: A22072, 24 h.
Experiment [9] concerns Streptococcus pneumoniae. In words: Antibacterial activity against erythromycin-resistant Streptococcus pneumoniae AB11 harboring ermB and mefA genes after 24 hrs by tube-dilution method. As to conditions: AB11, 24 h. The essentials:
as §1

The test system of experiment [10] is Streptococcus pyogenes. As to the kind of experiment: Antibacterial activity against erythromycin-resistant Streptococcus pyogenes R1 after 24 hrs by tube-dilution method. Particulars: R1, 24 h.

Values after ≈ are worked out from the molar mass of the structure shown.

With `CC[C@H]1OC(=O)[C@H](C)C(=O)[C@H](C)[C@@H](O[C@@H]2O[C@H](C)C[C@H](N(C)C)[C@H]2O)[C@](C)(OC)C[C@@H](C)C(=O)[C@H](C)[C@@H](OC(=O)NCCNC(=O)C#Cc2ccc(Cl)cc2)[C@]1(C)O`, the minimum inhibitory concentration (MIC) – broadly, the lowest concentration found to suppress growth – was 8 µg/mL (≈ 9.56 µM) in experiment [1]; over 128 µg/mL in experiment [2]; 1 µg/mL (≈ 1.2 µM) in experiment [3]; over 128 µg/mL in experiment [4]; 2 µg/mL (≈ 2.39 µM) in [5]; 64 µg/mL (≈ 76.5 µM) in [6]. Further, the MIC in [7] stood at 128 µg/mL (≈ 153 µM); in experiment [8], 2 µg/mL (≈ 2.39 µM); in experiment [9], 64 µg/mL (≈ 76.5 µM); in experiment [10] it was 128 µg/mL (≈ 153 µM).

Turning to `CC[C@H]1OC(=O)[C@H](C)C(=O)[C@H](C)[C@@H](O[C@@H]2O[C@H](C)C[C@H](N(C)C)[C@H]2O)[C@](C)(OC)C[C@@H](C)C(=O)[C@H](C)[C@@H](OC(=O)NCCNC(=O)C#Cc2ccc(Cl)cc2Cl)[C@]1(C)O`, the minimum inhibitory concentration (MIC) was 16 µg/mL (≈ 18.4 µM) in experiment [1]; over 128 µg/mL in experiment [2]; 1 µg/mL (≈ 1.15 µM) in experiment [3]; over 128 µg/mL in experiment [4]; 1 µg/mL (≈ 1.15 µM) in [5]; 128 µg/mL (≈ 147 µM) in experiment [6]. Also, the MIC amounted to 128 µg/mL (≈ 147 µM) in [7], 2 µg/mL (≈ 2.3 µM) in experiment [8], 128 µg/mL (≈ 147 µM) in experiment [9] and 128 µg/mL (≈ 147 µM) in experiment [10].

With `CC[C@H]1OC(=O)[C@H](C)C(=O)[C@H](C)[C@@H](O[C@@H]2O[C@H](C)C[C@H](N(C)C)[C@H]2O)[C@](C)(OC)C[C@@H](C)C(=O)[C@H](C)[C@@H](OC(=O)NCCNC(=O)C#Cc2ccc(F)cc2)[C@]1(C)O`, the MIC in experiment [1] was 16 µg/mL (≈ 19.5 µM); in experiment [2], over 128 µg/mL; in [3], 1 µg/mL (≈ 1.22 µM); in experiment [4], over 128 µg/mL; in experiment [5], 2 µg/mL (≈ 2.44 µM); in experiment [6], 128 µg/mL (≈ 156 µM). The minimal inhibitory concentration (MIC) is 128 µg/mL (≈ 156 µM) in [7], 2 µg/mL (≈ 2.44 µM) in experiment [8], 64 µg/mL (≈ 78.1 µM) in experiment [9] and over 128 µg/mL in experiment [10].

As to `CC[C@H]1OC(=O)[C@H](C)C(=O)[C@H](C)[C@@H](O[C@@H]2O[C@H](C)C[C@H](N(C)C)[C@H]2O)[C@](C)(OC)C[C@@H](C)C(=O)[C@H](C)[C@@H](OC(=O)NCCNC(=O)C#Cc2ccccc2)[C@]1(C)O`, the MIC in experiment [1] was 32 µg/mL (≈ 39.9 µM); in experiment [2], over 128 µg/mL; in experiment [3] it was 2 µg/mL (≈ 2.49 µM); in [4], over 128 µg/mL; in [5], 4 µg/mL (≈ 4.99 µM); in experiment [6], 128 µg/mL (≈ 160 µM). The MIC was 128 µg/mL (≈ 160 µM) in experiment [7], 4 µg/mL (≈ 4.99 µM) in experiment [8], 128 µg/mL (≈ 160 µM) in experiment [9] and over 128 µg/mL in [10].

For `CC[C@H]1OC(=O)[C@H](C)C(=O)[C@H](C)[C@@H](O[C@@H]2O[C@H](C)C[C@H](N(C)C)[C@H]2O)[C@](C)(OC)C[C@@H](C)C(=O)[C@H](C)[C@@H](OC(=O)NCCNC(=O)C#Cc2cccc3ccccc23)[C@]1(C)O`, the MIC in [1] is 16 µg/mL (≈ 18.8 µM); in experiment [2] it was over 128 µg/mL; in experiment [3], 0.5 µg/mL (≈ 0.587 µM); in experiment [4] it was over 128 µg/mL; in [5] it was 1 µg/mL (≈ 1.17 µM); in [6], 64 µg/mL (≈ 75.1 µM). The MIC turned out to be 128 µg/mL (≈ 150 µM) in experiment [7], 1 µg/mL (≈ 1.17 µM) in experiment [8], 128 µg/mL (≈ 150 µM) in [9] and 64 µg/mL (≈ 75.1 µM) in [10].

In the case of `CC[C@H]1OC(=O)[C@H](C)C(=O)[C@H](C)[C@@H](O[C@@H]2O[C@H](C)C[C@H](N(C)C)[C@H]2O)[C@](C)(OC)C[C@@H](C)C(=O)[C@H](C)[C@@H](OC(=O)NCCNC(=O)C#Cc2ccccc2Cl)[C@]1(C)O`, the minimal inhibitory concentration (MIC) in [1] is 16 µg/mL (≈ 19.1 µM); in experiment [2], over 128 µg/mL; in [3] it was 1 µg/mL (≈ 1.2 µM); in experiment [4], over 128 µg/mL; in [5], 4 µg/mL (≈ 4.78 µM); in experiment [6], 128 µg/mL (≈ 153 µM). In addition, the MIC is 128 µg/mL (≈ 153 µM) in experiment [7], 2 µg/mL (≈ 2.39 µM) in [8], 128 µg/mL (≈ 153 µM) in [9] and over 128 µg/mL in [10].
